Bioassay records deposited in PubChem by Johns Hopkins Ion Channel Center.
Kir21 block: inhibitors of mouse Kir2.1 inward-rectifier potassium channel | P35561 | HEK293-Kir2.1, FluxOR thallium flux fluorescence; stronger effect = lower value | B-score at 10 µM | 0.85% of 310,000 active;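 active = fluorescence ratio B-score at or below minus 3 SD of library scores, with starting-brightness B-score within 2 SD, cut at about -4.2 in these data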;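 also: channel flux triggered by added potassium and thallium sulfate stimulus; B-score of peak minus minimum fluorescence over baseline after thallium stimulus; more negative B-score means stronger Kir2.1 block with less thallium influx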
KCNQ1 inh: blocks the human KCNQ1 potassium channel; P51787; CHO-K1 KCNQ1, FluxOR thallium flux fluorescence; stronger effect = higher value; B-score at 10 µM; 1.3% of 310,000 active; AID 2642;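 active = compounds whose thallium flux B-score, printed positive for inhibition, exceeds three library SD while starting fluorescence stays within three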;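 also: channel opened by potassium depolarization with thallium stimulus after 20 min compound exposure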
KCNQ1 pot: potentiators or activators of human KCNQ1 potassium channel. B-score at 10 µM. CHO-K1 KCNQ1, thallium flux FluxOR fluorescence; stronger effect = higher value. 0.35% of 310,000 active. P51787;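 active = fluorescence ratio B-score, a plate-corrected score, at least three library SD, with initial intensity B-score within 5 SD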
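Doses: Single concentration per compound, DMSO matched to controls | Test system: KCNQ1-transfected CHO-K1 cells | Timing: 90 min dye loading and 20 min compound exposure, both at room temperature | Measured by: Kinetic FluxOR thallium fluorescence, 10-s 1-Hz baseline, 110-s post-stimulus read | Medium: Assay buffer with matched DMSO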
KCNK3 inh: human KCNK3 channel inhibition, primary screen | AID 602410 | B-score at 10 µM | 0.84% of 340,000 active | O14649 | CHO-KCNK3 thallium flux, FluxOR fluorescence; stronger effect = lower value;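 active = B-score under library mean minus 4 SD, starting fluorescence ratio at most library mean plus 5 SD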;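 also: more negative B-score means stronger inhibition of thallium flux through KCNK3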
KCNK9 block: blocks the human KCNK9 two-pore domain potassium channel; HEK293 KCNK9, FluxOR thallium flux fluorescence; stronger effect = lower value; B-score at 10 µM; 1.2% of 310,000 active; AID 488922;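 active = ratio B-score over 3 SD below the library mean, with starting fluorescence within 5 SD of its mean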;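 also: negative B-score means less thallium flux so channel inhibition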
hERG protect: hERG (human) protection from proarrhythmic block; Q12809; CHO-hERG, FluxOR thallium flux, dofetilide IC70 present; activation (rescue from dofetilide block), less the hit threshold, % at 10 µM; 0.51% of 310,000 active; AID 1511;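 active = activation above the mean of controls blocked by dofetilide plus 5 SD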;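 also: thallium influx through hERG after potassium depolarization seen as dye fluorescence rise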
Target sequence (Q12809 whole entry, looked up): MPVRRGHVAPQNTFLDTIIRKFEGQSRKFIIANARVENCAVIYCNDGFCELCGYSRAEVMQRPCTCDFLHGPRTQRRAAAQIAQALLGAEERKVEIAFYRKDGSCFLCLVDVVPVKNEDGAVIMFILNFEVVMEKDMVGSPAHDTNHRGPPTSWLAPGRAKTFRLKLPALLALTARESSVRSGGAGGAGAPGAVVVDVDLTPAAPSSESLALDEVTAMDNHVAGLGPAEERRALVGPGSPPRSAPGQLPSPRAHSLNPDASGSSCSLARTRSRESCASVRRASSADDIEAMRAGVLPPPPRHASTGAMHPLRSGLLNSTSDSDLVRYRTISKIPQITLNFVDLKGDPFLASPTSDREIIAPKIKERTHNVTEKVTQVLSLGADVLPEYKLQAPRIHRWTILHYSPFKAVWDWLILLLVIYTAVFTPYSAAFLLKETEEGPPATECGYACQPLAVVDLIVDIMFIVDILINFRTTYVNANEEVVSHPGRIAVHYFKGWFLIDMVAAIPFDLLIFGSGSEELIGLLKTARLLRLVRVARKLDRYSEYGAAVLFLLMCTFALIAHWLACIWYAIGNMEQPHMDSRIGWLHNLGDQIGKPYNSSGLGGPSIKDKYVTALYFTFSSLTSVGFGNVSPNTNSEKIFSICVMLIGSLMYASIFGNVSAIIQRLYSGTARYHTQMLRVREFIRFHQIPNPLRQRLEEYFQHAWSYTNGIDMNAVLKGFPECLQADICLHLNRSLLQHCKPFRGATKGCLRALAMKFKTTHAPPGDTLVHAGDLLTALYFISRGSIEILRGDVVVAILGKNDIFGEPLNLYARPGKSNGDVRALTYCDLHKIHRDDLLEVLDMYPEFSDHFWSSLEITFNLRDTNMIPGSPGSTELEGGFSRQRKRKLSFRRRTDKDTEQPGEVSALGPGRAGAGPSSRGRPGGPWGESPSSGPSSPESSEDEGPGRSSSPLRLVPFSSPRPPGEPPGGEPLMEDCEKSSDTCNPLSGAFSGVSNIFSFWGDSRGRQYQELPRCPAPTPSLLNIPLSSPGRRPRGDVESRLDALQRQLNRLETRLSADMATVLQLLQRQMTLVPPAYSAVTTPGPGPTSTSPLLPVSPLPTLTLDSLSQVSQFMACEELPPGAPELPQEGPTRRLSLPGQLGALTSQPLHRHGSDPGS
KCNK9 inh conf: human KCNK9 inhibitor confirmation; shares compounds with KCNK9 block; HEK293 KCNK9 cells, FluxOR thallium flux fluorescence; inhibition, % at 10 µM; 43% of 4,900 active; AID 492992;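 active = thallium signal inhibited by more than 5 SD of the compound-free buffer control wells, on both duplicate plates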;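 also: 0% = assay buffer control wells without compound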
Kir21 sel: mouse Kir2.1 off-target activity of KCNK9 modulators; 4% of 4,900 active; AID 492993; inhibition, % at 10 µM; shares compounds with KCNK9 block; Kir2.1 cells, FluxOR thallium flux fluorescence;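 active = thallium signal drop more than 5 SD beyond the mean of the no-compound control wells, seen in both duplicate plates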;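 also: signal is fluorescence rise after thallium addition divided by baseline fluorescence; plate controls were assay buffer only for no effect and full block by chlorpromazine control for full effect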
HEK293 Tl ctr: second check of KCNK9 modulator effects in non-induced HEK293 cells; 40% of 4,900 active; FluxOR thallium flux; AID 492997; shares compounds with KCNK9 block; inhibition, % at 10 µM;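 active = thallium signal drop beyond 5 SD of the untreated control mean, on both duplicate plates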;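 also: plate controls were buffer only IC0 wells for no effect and SID17386958 at its maximal inhibitory level for full effect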
Numbers without * were called inactive; i = inactive; . = no result given. Compounds with a hit are over-represented: about 3.7% of the library has one in this group of screens.

SMILES | Kir21 block | KCNQ1 inh | KCNQ1 pot | KCNK3 inh | KCNK9 block | hERG protect | KCNK9 inh conf | Kir21 sel | HEK293 Tl ctr
CC(C)CCN(C)C1CCN(S(=O)(=O)c2cccc(C(F)(F)F)c2)CC1 | 0.09 | i | i | i | i | -7 | . | . | .
COc1cccc(C2c3[nH]c4ccccc4c3CCN2Cc2cccn2-c2ncccn2)c1 (stereo not drawn) | 1.4 | i | i | i | -8.3* | -21 | 40%* | i | 48%*
CNc1ccc(/C=C/C(=O)c2cccc3ccccc23)cc1[N+](=O)[O-] | 0.74 | i | i | i | -11* | -12 | 48%* | i | 36%*
O=C(NC(=S)Nc1ccccc1N1CCOCC1)c1ccco1 | 0.83 | i | i | i | i | -9 | . | . | .
Cc1c(C(=O)Nc2nc3ccccc3[nH]2)cccc1[N+](=O)[O-] | 1.8 | i | i | i | -8.4* | -5 | 47%* | i | 26%*
COc1ccc(CNC(=O)CCNC(=O)c2ccco2)cc1OC | . | . | . | i | . | . | . | . | .
O=C(CN1CCCC1)Nc1ccccc1C(=O)c1ccccc1 | 0.05 | i | i | i | i | -12 | . | . | .
Cc1c(C(=O)Nc2ccc(F)cc2)oc2ccc(S(=O)(=O)N3CCCC3)cc12 | 0.59 | i | i | i | i | -1 | . | . | .
CN(Cc1nc2ccccc2c(=O)[nH]1)Cc1nc2ccsc2c(=O)[nH]1 | -0.03 | i | i | i | i | -11 | . | . | .
O=C(CN(Cc1ccco1)Cc1cccs1)N1CCN(S(=O)(=O)c2cccc(F)c2)CC1 | . | . | . | i | . | . | . | . | .
O=C(Nc1cccc(Cl)c1)Nc1cccc(C(=O)O)c1 | -0.84 | i | i | i | i | -10 | . | . | .
Cc1ccc(NC(=O)c2cc(C)n(-c3ccccc3)c2C)cc1 | 0.22 | i | i | i | i | -13 | i | i | i
O=C(O)c1ccc(OCCN2CCCC2=O)cc1 | 0.95 | i | i | i | i | -8 | . | . | .
Cc1cc(C)n(-c2nc(NCCC(C)C)c3c4c(sc3n2)COC(C)(C)C4)n1 | 1.6 | i | i | i | -12* | -13 | 58%* | i | 32%*
O=[N+]([O-])c1ccccc1SN(Cc1ccccc1)c1ccccn1 | 0.58 | i | i | i | -8.6* | -6 | 40%* | i | 44%*
Cc1nn(-c2ccc(F)cc2)c(C)c1CN1CCN(CCC(C)C)C(CCO)C1 (stereo not drawn) | -0.91 | i | i | i | i | -12 | . | . | .
CC1c2cc3c(cc2CCN1C(=O)c1ccc(Cl)cc1)OCCCO3 (stereo not drawn) | -0.05 | i | i | i | -9.9* | -7 | 56%* | i | 29%*
CN(C)/C=c1\sc2c(C#N)cc(C(=O)c3ccc(Br)cc3)n2c1=O | 0.19 | i | i | i | -8.4* | -7 | 36%* | 62%* | 78%*
Cc1ccc(S(=O)(=O)NC2=NCN(C(C)C)CN2)cc1 | 0.12 | i | i | i | i | -8 | . | . | .
CN1CCN(c2oc(Cc3cccc4ccccc34)nc2C#N)CC1 | -0.22 | i | i | i | i | 2 | . | . | .
Cc1cc(OCc2cccc(Cl)c2)c(C)cc1CN1CCOCC1 | -1.4 | i | i | i | -14* | -18 | 52%* | i | 32%*
Cc1ccc(S(=O)(=O)Oc2ccccc2/C=N/NC(N)=S)cc1 | -0.07 | i | i | i | i | -7 | . | . | .
COc1ccc(Cc2nnc(SCC(=O)N(C)CC(=O)Nc3ccc(C)cc3)o2)cc1 | 0.03 | i | i | i | i | -17 | . | . | .
CSc1ccccc1NC(=O)c1ccc(CN2CCOCC2)cc1 | -0.23 | i | i | i | -11* | -5 | i | i | i
COc1cc(OC)c(NC(=O)CCCNC(=O)Cn2cnc3sc(C)c(C)c3c2=O)cc1Cl | 0.16 | i | i | i | i | -6 | . | . | .
SMILES | Kir21 block | KCNQ1 inh | KCNQ1 pot | KCNK3 inh | KCNK9 block | hERG protect | KCNK9 inh conf | Kir21 sel | HEK293 Tl ctr
COc1ccc(C(=O)CCC(=O)Nc2cc(Cl)c(O)c(Cl)c2)cc1 | -0.01 | i | i | i | i | -9 | . | . | .
Cc1cc(Cl)cc2c(N=Nc3ccccc3C(=O)O)c(O)[nH]c12 | 0 | i | i | i | i | -9 | i | i | i
O=C(c1ccc2c(Cl)c3c(nc2c1)CCCC3)N1CCN(c2ccc(F)cc2)CC1 | 0.4 | i | i | i | i | -8 | i | i | i
O=C1NN(c2ccc(F)c(Cl)c2)C(=O)/C1=C\c1cccc(OC(=O)c2cccs2)c1 | -1.7 | i | i | i | i | -11 | i | i | i
O=C(N/N=C/c1cc(Br)ccc1OC(=O)c1ccc(Br)cc1)c1ccncc1 | -0.39 | i | i | i | -12* | -12 | 45%* | i | 34%*
CC1CCN(Cc2c(C(=O)N/N=C/c3ccc(C(C)(C)C)cc3)nnn2-c2nonc2N)CC1 | 0.02 | i | i | i | i | -9 | i | i | i
COc1ccc(CCc2ccc3ccccc3n2)cc1 | . | . | . | i | . | . | . | . | .
CCN1CCN(S(=O)(=O)Cc2ccccc2Cl)CC1 | -0.07 | i | i | i | i | -11 | . | . | .
CCOC(=O)c1c(NC(=S)Nc2ccccc2)sc2c1CC(C)(C)SC2 | 0.03 | 8* | i | i | -9.1* | -2 | i | i | 33%*
Cc1cc(OCC(=O)NC(Cc2ccc(Cl)cc2)C(=O)O)c2c(C)c(C)c(=O)oc2c1 (stereo not drawn) | 1.2 | i | i | i | i | -4 | . | . | .
COCCOc1ccc(C(F)(F)F)cc1NC(=O)CN1C(=O)NC(C)(c2ccc3c(c2)OCO3)C1=O (stereo not drawn) | 1.3 | i | i | i | i | -4 | . | . | .
CCN(CC)CCn1c(=S)[nH]c2cc(C(=O)N3CC(C)CC(C)C3)ccc2c1=O (stereo not drawn) | 0.83 | i | i | i | i | -6 | . | . | .
O=C(OCc1nnc(-c2ccc([N+](=O)[O-])cc2)o1)C1CCN(C(=O)c2ccc(F)cc2)CC1 | . | . | . | i | . | . | . | . | .
CCOC(=O)CCCn1ccc2cc(S(=O)(=O)N3CCCC3)ccc21 | -0.6 | i | i | i | i | -4 | . | . | .
